According to ChEMBL document CHEMBL1649231, “In vitro activities of panduratin A against clinical Staphylococcus strains” (2009):
≈ marks a conversion by molar mass, not a printed value.

Assays:
Format in all cases: functional
Staphylococcus hominis [1] = assay: Antimicrobial activity against methicillin-resistant coagulase-negative Staphylococcus hominis assessed as resistant isolates after 24 hrs by broth microdilution method
Staphylococcus simulans [2] = assay: Antimicrobial activity against methicillin-resistant coagulase-negative Staphylococcus simulans assessed as resistant isolates after 24 hrs by broth microdilution method
Staphylococcus aureus [3] = assay: Antimicrobial activity against methicillin-resistant Staphylococcus aureus after 24 hrs by broth microdilution method
Summary of the method: (§1)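 Clinical isolates came from blood, body fluids, genital secretions, pus or sputum, identified conventionally or by Vitek. MICs were run by CLSI M7-A6 broth microdilution in Mueller-Hinton broth with 5 × 10^5 CFU/ml inoculum. Agents were twofold serially diluted, starting from 10% DMSO. Drug-free and uninoculated controls were included. Plates were incubated aerobically at 37°C for 24 h; MIC is the lowest concentration giving no visible growth.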

[4] = test system: Staphylococcus epidermidis; assay: Antimicrobial activity against methicillin-susceptible coagulase-negative Staphylococcus epidermidis assessed as resistant isolates after 24 hrs by broth microdilution method
Staphylococcus simulans [5] = assay: Antimicrobial activity against methicillin-resistant coagulase-negative Staphylococcus simulans assessed as susceptible isolates after 24 hrs by broth microdilution method
Staphylococcus aureus [6] = assay: Bactericidal activity against methicillin-susceptible Staphylococcus aureus after 24 hrs by plate counting method
Summary of the method: (§2)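 Clinical staphylococcal isolates from patient body fluids, blood, genital secretions, pus or sputum; species by conventional methods or Vitek. Twofold dilutions in Mueller-Hinton broth, inoculum 5 × 10^5 CFU/ml, 37°C aerobic 24 h (CLSI M7-A6 microdilution). About 100 μl from each well without visible growth spread on MHA; 37°C 24 h. MBC = lowest concentration giving no growth on agar.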

Staphylococcus aureus [7] = assay: Antimicrobial activity against methicillin-susceptible Staphylococcus aureus assessed as resistant isolates after 24 hrs by broth microdilution method
Staphylococcus simulans [8] = assay: Antimicrobial activity against methicillin-susceptible coagulase-negative Staphylococcus simulans after 24 hrs by broth microdilution method; summary of the method: as §1
[9] = test system: Staphylococcus haemolyticus; assay: Antimicrobial activity against methicillin-resistant coagulase-negative Staphylococcus haemolyticus assessed as resistant isolates after 24 hrs by broth microdilution method
Staphylococcus simulans [10] = assay: Antimicrobial activity against methicillin-susceptible coagulase-negative Staphylococcus simulans assessed as susceptible isolates after 24 hrs by broth microdilution method
Summary of the method: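 Clinical isolates from blood, body fluids, pus, sputum or genital secretions, identified conventionally or by Vitek, were tested alongside ATCC 29213 and ATCC 12228 controls. CLSI M7-A6 broth microdilution in Mueller-Hinton broth used twofold dilutions from a 10% DMSO solution and 5 × 10^5 CFU/ml inoculum. Drug-free and uninoculated wells served as controls; incubation was aerobic at 37°C for 24 h. MIC was the lowest concentration with no visible growth.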

Staphylococcus hominis [11] = assay: Antimicrobial activity against methicillin-resistant coagulase-negative Staphylococcus hominis assessed as intermediate resistant isolates after 24 hrs by broth microdilution method
[12] = test system: Staphylococcus haemolyticus; assay: Antimicrobial activity against methicillin-resistant coagulase-negative Staphylococcus haemolyticus assessed as susceptible isolates after 24 hrs by broth microdilution method
Staphylococcus simulans [13] = assay: Bactericidal activity against methicillin-susceptible coagulase-negative Staphylococcus simulans after 24 hrs by plate counting method; summary of the method: as §2
Mammaliicoccus sciuri [14] = assay: Antimicrobial activity against methicillin-susceptible coagulase-negative Staphylococcus sciuri after 24 hrs by broth microdilution method; summary of the method: as §1
Staphylococcus simulans [15] = assay: Bactericidal activity against methicillin-resistant coagulase-negative Staphylococcus simulans after 24 hrs by plate counting method; summary of the method: as §2
[16] = test system: Staphylococcus haemolyticus; assay: Antimicrobial activity against methicillin-susceptible coagulase-negative Staphylococcus haemolyticus after 24 hrs by broth microdilution method; summary of the method: as §1
Staphylococcus simulans [17] = assay: Antimicrobial activity against methicillin-susceptible coagulase-negative Staphylococcus simulans assessed as resistant isolates after 24 hrs by broth microdilution method
Mammaliicoccus sciuri [18] = assay: Antimicrobial activity against methicillin-susceptible coagulase-negative Staphylococcus sciuri assessed as resistant isolates after 24 hrs by broth microdilution method
[19] = test system: Staphylococcus haemolyticus; assay: Antimicrobial activity against methicillin-resistant coagulase-negative Staphylococcus haemolyticus assessed as intermediate resistant isolates after 24 hrs by broth microdilution method
Mammaliicoccus sciuri [20] = assay: Antimicrobial activity against methicillin-resistant coagulase-negative Staphylococcus sciuri after 24 hrs by broth microdilution method; summary of the method: as §1
Staphylococcus aureus [21] = assay: Antimicrobial activity against methicillin-susceptible Staphylococcus aureus assessed as intermediate resistant isolates after 24 hrs by broth microdilution method
Staphylococcus hominis [22] = assay: Antimicrobial activity against methicillin-resistant coagulase-negative Staphylococcus hominis assessed as susceptible isolates after 24 hrs by broth microdilution method
[23] = test system: Staphylococcus epidermidis; assay: Antimicrobial activity against methicillin-resistant coagulase-negative Staphylococcus epidermidis assessed as resistant isolates after 24 hrs by broth microdilution method
Mammaliicoccus sciuri [24] = assay: Bactericidal activity against methicillin-susceptible coagulase-negative Staphylococcus sciuri after 24 hrs by plate counting method; summary of the method: as §2
Staphylococcus aureus [25] = assay: Antimicrobial activity against methicillin-susceptible Staphylococcus aureus after 24 hrs by broth microdilution method; summary of the method: as §1
Staphylococcus hominis [26] = assay: Antimicrobial activity against methicillin-susceptible coagulase-negative Staphylococcus hominis assessed as susceptible isolates after 24 hrs by broth microdilution method
[27] = test system: Staphylococcus epidermidis; assay: Bactericidal activity against methicillin-resistant coagulase-negative Staphylococcus epidermidis after 24 hrs by plate counting method
Mammaliicoccus sciuri [28] = assay: Bactericidal activity against methicillin-resistant coagulase-negative Staphylococcus sciuri after 24 hrs by plate counting method; summary of the method: as §2
Mammaliicoccus sciuri [29] = assay: Antimicrobial activity against methicillin-resistant coagulase-negative Staphylococcus sciuri assessed as susceptible isolates after 24 hrs by broth microdilution method
Staphylococcus aureus [30] = assay: Antimicrobial activity against methicillin-resistant Staphylococcus aureus assessed as intermediate resistant isolates after 24 hrs by broth microdilution method
[31] = test system: Staphylococcus haemolyticus; assay: Bactericidal activity against methicillin-resistant coagulase-negative Staphylococcus haemolyticus after 24 hrs by plate counting method
[32] = test system: Staphylococcus epidermidis; assay: Bactericidal activity against methicillin-susceptible coagulase-negative Staphylococcus epidermidis after 24 hrs by plate counting method; summary of the method: as §2
[33] = test system: Staphylococcus epidermidis; assay: Antimicrobial activity against methicillin-resistant coagulase-negative Staphylococcus epidermidis assessed as susceptible isolates after 24 hrs by broth microdilution method
Staphylococcus hominis [34] = assay: Antimicrobial activity against methicillin-susceptible coagulase-negative Staphylococcus hominis after 24 hrs by broth microdilution method; summary of the method: as §1
Staphylococcus hominis [35] = assay: Antimicrobial activity against methicillin-susceptible coagulase-negative Staphylococcus hominis assessed as intermediate resistant isolates after 24 hrs by broth microdilution method; settings: pooled result: one value given for 5 cell lines, strains, targets or settings
Staphylococcus simulans [36] = assay: Antimicrobial activity against methicillin-resistant coagulase-negative Staphylococcus simulans assessed as intermediate resistant isolates after 24 hrs by broth microdilution method
[37] = Staphylococcus epidermidis, 24 h

CC[C@H]1OC(=O)[C@H](C)[C@@H](O[C@H]2C[C@@](C)(OC)[C@@H](O)[C@H](C)O2)[C@H](C)[C@@H](O[C@@H]2O[C@H](C)C[C@H](N(C)C)[C@H]2O)[C@](C)(O)C[C@@H](C)C(=O)[C@H](C)[C@@H](O)[C@]1(C)O [ERYTHROMYCIN]
Activity (Staphylococcus hominis [1]): 74%
Activity (Staphylococcus simulans [2]): 74%
MIC50 (Staphylococcus aureus [3]): 32 µg/mL (≈ 43.6 µM)
MIC90 (Staphylococcus aureus [3]): 64 µg/mL (≈ 87.2 µM)
Activity [4]: 27%
Activity (Staphylococcus simulans [5]): 15%
MBC50 (Staphylococcus aureus [6]): 4 µg/mL (≈ 5.45 µM)
MBC (Staphylococcus aureus [6]; Staphylococcus aureus, 24 h): 1 µg/mL (≈ 1.36 µM)
Activity (Staphylococcus aureus [7]): 40%
MIC (Staphylococcus simulans [8]): 0.5 µg/mL (≈ 0.681 µM)
MIC50 (Staphylococcus simulans [8]): 0.5 µg/mL (≈ 0.681 µM)
MIC90 (Staphylococcus simulans [8]): 16 µg/mL (≈ 21.8 µM)
Activity [9]: 74%
Activity (Staphylococcus simulans [10]): 50%
Activity (Staphylococcus hominis [11]): 15%
Activity [12]: 11%
MBC50 (Staphylococcus simulans [13]): 2 µg/mL (≈ 2.73 µM)
MBC (Staphylococcus simulans [13]; Staphylococcus simulans, 24 h): 1 µg/mL (≈ 1.36 µM)
MIC (Mammaliicoccus sciuri [14]): 0.5 µg/mL (≈ 0.681 µM)
MIC50 (Mammaliicoccus sciuri [14]): 0.5 µg/mL (≈ 0.681 µM)
MIC90 (Mammaliicoccus sciuri [14]): 16 µg/mL (≈ 21.8 µM)
MBC50 (Staphylococcus simulans [15]): 32 µg/mL (≈ 43.6 µM)
MBC (Staphylococcus simulans [15]; Staphylococcus simulans, 24 h): 1 µg/mL (≈ 1.36 µM)
MIC [16]: 0.5 µg/mL (≈ 0.681 µM)
MIC50 [16]: 0.5 µg/mL (≈ 0.681 µM)
MIC90 [16]: 16 µg/mL (≈ 21.8 µM)
Activity (Staphylococcus simulans [17]): 27%
Activity (Mammaliicoccus sciuri [18]): 27%
Activity [19]: 15%
MIC50 (Mammaliicoccus sciuri [20]): 16 µg/mL (≈ 21.8 µM)
MIC90 (Mammaliicoccus sciuri [20]): 32 µg/mL (≈ 43.6 µM)
Activity (Staphylococcus aureus [21]): 4%
Activity (Staphylococcus hominis [22]): 11%
Activity [23]: 74%
MBC50 (Mammaliicoccus sciuri [24]): 2 µg/mL (≈ 2.73 µM)
MBC (Mammaliicoccus sciuri [24]; Mammaliicoccus sciuri, 24 h): 1 µg/mL (≈ 1.36 µM)
MIC (Staphylococcus aureus [25]): 0.5 µg/mL (≈ 0.681 µM)
MIC50 (Staphylococcus aureus [25]): 0.5 µg/mL (≈ 0.681 µM)
MIC90 (Staphylococcus aureus [25]): 32 µg/mL (≈ 43.6 µM)
Activity (Staphylococcus hominis [26]): 50%
MBC50 [27]: 32 µg/mL (≈ 43.6 µM)
MBC [27, 37]: 1 µg/mL (≈ 1.36 µM)
MBC50 (Mammaliicoccus sciuri [28]): 32 µg/mL (≈ 43.6 µM)
MBC (Mammaliicoccus sciuri [28]; Mammaliicoccus sciuri, 24 h): 1 µg/mL (≈ 1.36 µM)
Activity (Mammaliicoccus sciuri [29]): 15%
Activity (Staphylococcus aureus [30]): 0%
MBC50 [31]: 32 µg/mL (≈ 43.6 µM)
MBC ([31]; Staphylococcus haemolyticus, 24 h): 1 µg/mL (≈ 1.36 µM)
MBC50 [32]: 2 µg/mL (≈ 2.73 µM)
MBC [32, 37]: 1 µg/mL (≈ 1.36 µM)
Activity [33]: 11%
MIC (Staphylococcus hominis [34]): 0.5 µg/mL (≈ 0.681 µM)
MIC50 (Staphylococcus hominis [34]): 0.5 µg/mL (≈ 0.681 µM)
MIC90 (Staphylococcus hominis [34]): 16 µg/mL (≈ 21.8 µM)
Activity (Staphylococcus hominis [35]): 23%
Activity (Staphylococcus simulans [36]): 15%
